Assay results reported in ChEMBL document CHEMBL1157796, “Coumarins from Galipea panamensis and Their Activity against Leishmania panamensis” (J Nat Prod, 2010).
In brackets after ≈: the same amount, converted by molar mass.

How the values were obtained:
[1] = Cytotoxicity against human U937 cells; assay type: cell-based, U-937
[2] = Selectivity index, ratio of CC50 for human U937 cells to EC50 for Leishmania panamensis M/HOM//87/UA140; assay type: toxicity, cell-based, U-937; settings: read-out: Selectivity Index
Leishmania panamensis = assay: Antimicrobial activity against Leishmania panamensis M/HOM//87/UA140 transfected with p6.5-egfp after 72 hrs by MTT assay; assay type: functional, organism-based; settings: M/HOM//87/UA140, 72 h
In short: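 Axenic amastigotes of L. panamensis M/HOM//87/UA140 epirGFP strain (1 × 10^6 parasites/mL) incubated at 32 °C in Schneider's Drosophila medium pH 5.2 with 20% heat-inactivated FCS. Six concentrations, 3.1-100 µg/mL, from DMSO solutions, 72 h. MTT then added for 4 h, stopped with 2-propanol/SDS, OD 570 nm. DMSO-treated and untreated parasites as controls, amphotericin B as reference. Two independent experiments in triplicate, EC50 by Probit analysis.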

Compound | CC50 [1] [µg/mL] | selectivity ratio [2] | EC50 (Leishmania panamensis) [µg/mL]
C=C(C)[C@H]1O[C@@H]1c1c(OC)ccc2ccc(=O)oc12 [PHEBALOSIN] | 20.7 (≈ 80.1 µM) | 1.5 | 
COc1ccc2ccc(=O)oc2c1C(C=O)=C(C)C [MURRALONGIN] | 121 (≈ 470 µM) |  | > 100
C=C(C)[C@H]1O[C@@H]1c1c(OC[C@H]2OC2(C)C)ccc2ccc(=O)oc12 (relative stereo) | 9.7 (≈ 29.5 µM) | 1 | 10 (≈ 30.5 µM)
COc1ccc2ccc(=O)oc2c1-c1cocc1C | 33 (≈ 129 µM) | 3 | 10 (≈ 39 µM)
